Experimental data: ChEMBL document CHEMBL4689842, “EUbOPEN Chemogenomics Library wave 1” (2021)

Test system: Fibroblast
Assay: Multiplex assay against human fibroblast
Type: toxicity, cell-based
Outline: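 Four dyes were applied at seeding to live cells: Hoechst33342, BioTracker Green Microtubule Cytoskeleton Dye, MitoTracker Red and Annexin V Alexa Fluor 680. Imaging after compound addition used a CQ1 microscope at 37°C and 5% CO2. CellPathfinder machine-learning gating then sorted cells into Hoechst high-intensity objects or normal cells, normal cells into healthy, pyknosed or fragmented nuclei, and pyknosed cells into mitotic or apoptotic, with tubulin, mitochondrial-mass and membrane-permeability phenotypes given as per cents of healthy-nucleus cells.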

[1] = 12 h, 1 µM, compound concentration 1 uM, replicate 1
[2] = 12 h, 1 µM, compound concentration 1 uM, replicate 2
[3] = 12 h, 10 µM, compound concentration 10 uM, replicate 1
[4] = 12 h, 10 µM, compound concentration 10 uM, replicate 2
[5] = 24 h, 1 µM, compound concentration 1 uM, replicate 1
[6] = 24 h, 1 µM, compound concentration 1 uM, replicate 2
[7] = 24 h, 10 µM, compound concentration 10 uM, replicate 1
[8] = 24 h, 10 µM, compound concentration 10 uM, replicate 2

CCN1CCN(c2ccc(Nc3cc(N(C)C(=O)Nc4c(Cl)c(OC)cc(OC)c4Cl)ncn3)cc2)CC1 [INFIGRATINIB]
Population Apoptotic (%) [1]: 55%
Population Fragmented Nuclei (%) [1]: 28%
Population Healthy Nuclei (%) [1]: 43%
Population Hoechst High Intensity Objects (%) [1]: 24%
Population Membrane Permeable-Phenotype (%) [1]: 2%
Population Mitochondria Different-Phenotype (%) [1]: 12%
Population Mitotic Cells (%) [1]: 44%
Population Normal (%) [1]: 75%
Population Pyknosed Nuclei (%) [1]: 27%
Population Tubulin-Different-Phenotype (%) [1]: 23%
Total Cell Count [1]: 322
Population Apoptotic (%) [2]: 77%
Population Fragmented Nuclei (%) [2]: 63%
Population Healthy Nuclei (%) [2]: 20%
Population Hoechst High Intensity Objects (%) [2]: 38%
Population Membrane Permeable-Phenotype (%) [2]: 18%
Population Mitochondria Different-Phenotype (%) [2]: 27%
Population Mitotic Cells (%) [2]: 22%
Population Normal (%) [2]: 61%
Population Pyknosed Nuclei (%) [2]: 16%
Population Tubulin-Different-Phenotype (%) [2]: 45%
Total Cell Count [2]: 89
Population Apoptotic (%) [3]: 61%
Population Fragmented Nuclei (%) [3]: 31%
Population Healthy Nuclei (%) [3]: 55%
Population Hoechst High Intensity Objects (%) [3]: 13%
Population Membrane Permeable-Phenotype (%) [3]: 5%
Population Mitotic Cells (%) [3]: 38%
Population Normal (%) [3]: 86%
Population Tubulin-Different-Phenotype (%) [3]: 3%
Total Cell Count [3]: 195
Population Apoptotic (%) [4]: 75%
Population Fragmented Nuclei (%) [4]: 60%
Population Healthy Nuclei (%) [4]: 26%
Population Hoechst High Intensity Objects (%) [4]: 34%
Population Membrane Permeable-Phenotype (%) [4]: 17%
Population Mitochondria Different-Phenotype (%) [4]: 5%
Population Mitotic Cells (%) [4]: 25%
Population Normal (%) [4]: 65%
Population Pyknosed Nuclei (%) [4]: 12%
Population Tubulin-Different-Phenotype (%) [4]: 11%
Total Cell Count [4]: 98
Population Apoptotic (%) [5]: 60%
Population Fragmented Nuclei (%) [5]: 15%
Population Healthy Nuclei (%) [5]: 44%
Population Hoechst High Intensity Objects (%) [5]: 36%
Population Membrane Permeable-Phenotype (%) [5]: 4%
Population Mitochondria Different-Phenotype (%) [5]: 29%
Population Mitotic Cells (%) [5]: 40%
Population Normal (%) [5]: 63%
Population Pyknosed Nuclei (%) [5]: 39%
Population Tubulin-Different-Phenotype (%) [5]: 40%
Total Cell Count [5]: 259
Population Apoptotic (%) [6]: 66%
Population Fragmented Nuclei (%) [6]: 60%
Population Healthy Nuclei (%) [6]: 27%
Population Hoechst High Intensity Objects (%) [6]: 46%
Population Membrane Permeable-Phenotype (%) [6]: 0%
Population Mitochondria Different-Phenotype (%) [6]: 23%
Population Mitotic Cells (%) [6]: 33%
Population Normal (%) [6]: 53%
Population Pyknosed Nuclei (%) [6]: 12%
Population Tubulin-Different-Phenotype (%) [6]: 38%
Total Cell Count [6]: 90
Population Apoptotic (%) [7]: 68%
Population Fragmented Nuclei (%) [7]: 26%
Population Healthy Nuclei (%) [7]: 61%
Population Hoechst High Intensity Objects (%) [7]: 15%
Population Mitochondria Different-Phenotype (%) [7]: 3%
Population Mitotic Cells (%) [7]: 31%
Population Normal (%) [7]: 84%
Population Pyknosed Nuclei (%) [7]: 11%
Population Tubulin-Different-Phenotype (%) [7]: 3%
Total Cell Count [7]: 191
Population Apoptotic (%) [8]: 100%
Population Fragmented Nuclei (%) [8]: 56%
Population Healthy Nuclei (%) [8]: 32%
Population Hoechst High Intensity Objects (%) [8]: 34%
Population Membrane Permeable-Phenotype (%) [8]: 9%
Population Mitochondria Different-Phenotype (%) [8]: 9%
Population Mitotic Cells (%) [8]: 0%
Population Normal (%) [8]: 65%
Population Pyknosed Nuclei (%) [8]: 10%
Population Tubulin-Different-Phenotype (%) [8]: 9%
Total Cell Count [8]: 99
